Measurements from ChEMBL document CHEMBL1147981, “Small molecule activators of SIRT1 as therapeutics for the treatment of type 2 diabetes” (Nature, 2007).
One block for each compound: values may come before it. Active and inactive are the calls of the source. No cut-off for these calls is given here.

Experiments:
[1] = biological target: T1, NAD-dependent protein deacetylase sirtuin-3, mitochondrial (Homo sapiens, UniProt Q9NTG7); assay: Activation of SIRT3 by mass spectrometry assay
T1 sequence (Q9NTG7 whole entry): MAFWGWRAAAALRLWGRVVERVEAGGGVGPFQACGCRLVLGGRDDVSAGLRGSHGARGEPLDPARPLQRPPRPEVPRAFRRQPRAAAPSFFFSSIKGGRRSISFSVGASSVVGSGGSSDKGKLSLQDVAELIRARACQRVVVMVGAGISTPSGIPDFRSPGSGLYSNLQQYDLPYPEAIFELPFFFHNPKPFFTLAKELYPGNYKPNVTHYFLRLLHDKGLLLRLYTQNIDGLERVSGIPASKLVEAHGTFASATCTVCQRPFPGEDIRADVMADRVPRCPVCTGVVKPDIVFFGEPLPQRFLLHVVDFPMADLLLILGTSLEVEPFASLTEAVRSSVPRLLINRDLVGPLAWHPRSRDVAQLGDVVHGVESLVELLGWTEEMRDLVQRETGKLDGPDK

[2] = biological target: T2, NAD-dependent protein deacetylase sirtuin-1 (Homo sapiens, UniProt Q96EB6); assay: (§1) Activation of human SIRT1 expressed in Escherichia coli BL21 by mass spectrometry assay
T2 sequence (Q96EB6 whole entry): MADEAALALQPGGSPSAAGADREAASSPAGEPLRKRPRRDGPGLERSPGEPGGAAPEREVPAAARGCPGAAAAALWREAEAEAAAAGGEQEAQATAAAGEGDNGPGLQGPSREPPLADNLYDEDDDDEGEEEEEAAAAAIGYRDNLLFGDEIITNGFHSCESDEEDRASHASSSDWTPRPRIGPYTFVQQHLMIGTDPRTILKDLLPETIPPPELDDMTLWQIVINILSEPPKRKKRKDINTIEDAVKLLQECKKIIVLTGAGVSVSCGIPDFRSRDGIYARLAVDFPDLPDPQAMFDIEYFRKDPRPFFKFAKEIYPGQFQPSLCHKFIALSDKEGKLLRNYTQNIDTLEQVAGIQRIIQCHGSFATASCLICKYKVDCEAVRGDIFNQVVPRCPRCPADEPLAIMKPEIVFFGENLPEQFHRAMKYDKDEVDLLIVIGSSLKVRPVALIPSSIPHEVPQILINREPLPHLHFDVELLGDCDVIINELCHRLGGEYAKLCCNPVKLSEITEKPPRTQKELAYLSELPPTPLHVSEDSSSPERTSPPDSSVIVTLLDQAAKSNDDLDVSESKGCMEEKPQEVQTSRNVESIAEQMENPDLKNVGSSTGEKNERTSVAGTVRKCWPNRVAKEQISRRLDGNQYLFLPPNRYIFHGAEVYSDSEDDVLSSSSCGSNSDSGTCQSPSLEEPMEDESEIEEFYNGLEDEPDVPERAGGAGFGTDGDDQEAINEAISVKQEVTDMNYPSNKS

[3] = biological target: T3, NAD-dependent protein deacetylase sirtuin-1 (Homo sapiens) (UniProt Q96EB6); assay: as §1
T3 sequence (whole entry): T2 sequence (Q96EB6 whole entry)

[4] = biological target: T3, NAD-dependent protein deacetylase sirtuin-1 (Homo sapiens); assay: Activation of human SIRT1 assessed as decrease in Km of enzyme for acetylated peptide substrate by mass spectrometry assay
[5] = biological target: T4, NAD-dependent protein deacetylase sirtuin-2 (Homo sapiens, UniProt Q8IXJ6); assay: Activation of SIRT2 by mass spectrometry assay
T4 sequence (Q8IXJ6 whole entry): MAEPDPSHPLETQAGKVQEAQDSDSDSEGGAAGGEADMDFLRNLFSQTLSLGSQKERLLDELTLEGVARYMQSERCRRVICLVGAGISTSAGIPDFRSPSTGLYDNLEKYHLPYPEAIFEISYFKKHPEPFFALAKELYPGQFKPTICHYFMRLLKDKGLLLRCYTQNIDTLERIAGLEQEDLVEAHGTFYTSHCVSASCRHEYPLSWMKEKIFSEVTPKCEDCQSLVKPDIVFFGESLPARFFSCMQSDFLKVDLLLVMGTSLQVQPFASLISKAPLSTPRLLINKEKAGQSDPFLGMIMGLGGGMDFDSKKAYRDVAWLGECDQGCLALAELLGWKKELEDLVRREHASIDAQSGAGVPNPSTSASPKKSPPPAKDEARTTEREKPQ

[6] = biological target: T2, NAD-dependent protein deacetylase sirtuin-1; assay: Binding affinity to human SIRT1 by isothermal titration calorimetry
[7] = biological target: T3, NAD-dependent protein deacetylase sirtuin-1 (Homo sapiens); assay: Activation of SIRT1 in human U2OS cells assessed as decrease in deacetylation level at 10 uM; assay type: cell-based
Outline: (§2)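 U-2 OS cells seeded 1.5 × 10⁴/well; compounds in DMSO added after 24 h, then doxorubicin 1 μg/ml final to induce p53. Fixed, permeabilized, immunostained for Ac-Lys382-p53 and beta-tubulin, infrared scan; background-corrected acetyl signal normalized to tubulin, then to vehicle as % acetylated p53. Replicate plates co-treated with a SIRT1-specific inhibitor.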

Mus musculus [8] = assay: Reduction of glucose levels in DIO C57BL/6 mouse model at 100 mg/kg, po during insulin tolerance test; assay type: functional, organism-based; design: dose 100 mg/kg
Outline: (§3)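 Male C57BL/6 mice, started at nine weeks, fed 60%-fat diet until mean weight ~40 g; 6-10 per group; once-daily oral gavage in 2% HPMC + 0.2% DOSS. Fed glucose at 2, 4, 6, 8, 10 weeks; IPGTT after 5 weeks; ITT after 10 weeks. One-way ANOVA with Dunnett's test vs control, p<0.05.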

Mus musculus [9] = assay: Reduction of blood glucose level in diabetic Lep ob/ob mouse model at 100 mg/kg, po after 1 week; assay type: functional, organism-based; design: dose 100 mg/kg
Outline: (§4)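 ob/ob mice received at 6 weeks, kept on 60%-fat diet from at least one week before study; ~40-45 g; grouped by body weight and glucose; once-daily oral gavage in 2% HPMC + 0.2% DOSS. One-way ANOVA with Dunnett's test vs control, p<0.05.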

Mus musculus [10] = assay: Reduction of hyperinsulinemia in DIO C57BL/6 mouse model at 100 mg/kg, po after 4 weeks; assay type: functional, organism-based; design: dose 100 mg/kg
[11] = biological target: T3, NAD-dependent protein deacetylase sirtuin-1 (Homo sapiens); assay: Activation of human SIRT1-F (230-664) construct by mass spectrometry assay relative to control
Mus musculus [12] = assay: Increase in mitochondrial capacity in DIO C57BL/6 mouse model assessed as citrate synthase activity at 100 mg/kg, po after 10 weeks; assay type: functional; conditions: in the assay text read “after 11 weeks” for “after 10 weeks”
Outline: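 Citrate synthase activity in gastrocnemius and epididymal white adipose tissue after 11 weeks of daily oral dosing in high-fat-fed C57BL/6 mice; five mice per group closest to the group's mean fasting glucose were selected.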

[13] = Terminal half life in C57BL/6 mouse at 100 mg/kg/day, po; assay type: ADME, organism-based; design: route oral; conditions: in vivo
Outline: (§5)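 Oral gavage in 2% HPMC + 0.2% DOSS (hydrochloride salt) to male C57BL/6 mice, 18-22 g, 3 per dose group per time point; blood taken at 5, 30, 120 and 360 min after dosing after CO2 sacrifice; plasma drug levels measured.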

[14] = biological target: T3, NAD-dependent protein deacetylase sirtuin-1 (Homo sapiens); assay: Activation of human SIRT1-H (240-664) construct by mass spectrometry assay relative to control
[15] = biological target: T3, NAD-dependent protein deacetylase sirtuin-1 (Homo sapiens); assay: Activation of human SIRT1-A (156-664) construct by mass spectrometry assay relative to control
[16] = biological target: T3, NAD-dependent protein deacetylase sirtuin-1 (Homo sapiens); assay: Activation of human SIRT1-E (225-664) construct by mass spectrometry assay relative to control
[17] = Bioavailability in Sprague-Dawley rat administered at 10 mg/kg, iv; assay type: ADME, organism-based; conditions: in vivo
Mus musculus [18] = species on record: Mus musculus; assay: Reduction of insulin level in chow-fed C57BL/6 mouse; assay type: functional, organism-based
Rattus norvegicus [19] = assay: Increase in insulin-induced glucose disposal rate into skeletal muscle in po dosed Zucker fa/fa rat relative to control; assay type: functional
[20] = biological target: T3, NAD-dependent protein deacetylase sirtuin-1 (Homo sapiens); assay: Activation of human SIRT1-B (172-664) construct by mass spectrometry assay relative to control
Rattus norvegicus [21] = assay: Increase in glucose disposal rate in po dosed Zucker fa/fa rat relative to control; assay type: functional
Outline: (§6)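 Cannulated 10-week-old fa/fa Zucker rats, unrestrained. D-[3-3H]glucose prime 7.5 μCi, then infused at 0.167 μCi/min; basal samples at -10 and 0 min for hepatic glucose production. From 0 min, insulin at 25 mU/kg/min plus variable 50% dextrose infusion; plasma insulin and FFA at 0 and 120 min.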

[22] = biological target: T3, NAD-dependent protein deacetylase sirtuin-1 (Homo sapiens); assay: Activation of human SIRT1-D (219-664) construct by mass spectrometry assay relative to control
Mus musculus [23] = assay: Reduction of fasting blood glucose in DIO C57BL/6 mouse model at 100 mg/kg, po assessed as glucose level by glucose tolerance test; assay type: functional; outline: as §3
[24] = biological target: T3, NAD-dependent protein deacetylase sirtuin-1 (Homo sapiens); assay: Activation of human SIRT1-C construct by mass spectrometry assay relative to control
Mus musculus [25] = assay: Effect on body weight in diabetic Lep ob/ob mouse model at 100 mg/kg, po; assay type: functional, organism-based; design: dose 100 mg/kg; outline: as §4
[26] = biological target: T3, NAD-dependent protein deacetylase sirtuin-1 (Homo sapiens); assay: Activation of human SIRT1-G (235-664) construct by mass spectrometry assay relative to control
Rattus norvegicus [27] = assay: Increase in glucose infusion rate required to maintain euglycaemia in po dosed Zucker fa/fa rat relative to control; assay type: functional; outline: as §6
[28] = Bioavailability in C57BL/6 mouse at 100 mg/kg/day, po; assay type: ADME, organism-based; conditions: in vivo
Outline: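 Male C57BL/6 mice (18-22 g, 3 per group per time point). Oral dosing by gavage in 2% HPMC + 0.2% DOSS, compared with tail-vein iv dosing in 10% ethanol/40% PEG/50% water.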

[29] = Terminal half life in Sprague-Dawley rat at 100 mg/kg/day, po; assay type: ADME, organism-based; design: route oral; conditions: in vivo
Rattus norvegicus [30] = assay: Reduction of blood insulin level in po dosed Zucker fa/fa rat after 3 weeks by glucose tolerance test; assay type: functional
Outline: (§7)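 On day 26 of daily oral dosing, fa/fa Zucker rats fasted 5 h, then gavaged with 1 g/kg dextrose; tail-vein glucose at 0, 15, 30, 60, 90 min; plasma for insulin at 0, 15, 30, 60 min.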

[31] = AUC in C57BL/6 mouse at 100 mg/kg/day, po; assay type: ADME, organism-based; design: route oral; conditions: plasma; outline: as §5
Rattus norvegicus [32] = species on record: Rattus norvegicus; assay: Reduction in hepatic gluconeogenesis in Zucker fa/fa rat assessed as glucose response by pyruvate tolerance test relative to control; assay type: functional, organism-based
Outline: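 Day 22 of daily oral dosing in fa/fa Zucker rats: after overnight fast, sodium pyruvate 1 g/kg ip in 0.9% NaCl; tail-vein glucose at 0, 30, 40, 50, 60 and 90 min.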

[33] = AUC in Sprague-Dawley rat at 100 mg/kg/day, po; assay type: ADME, organism-based; design: route oral; conditions: plasma
Rattus norvegicus [34] = assay: Reduction of blood glucose level in po dosed Zucker fa/fa rat assessed as glucose level after 3 weeks by glucose tolerance test; assay type: functional; outline: as §7
Rattus norvegicus [35] = assay: Increase in insulin sensitivity in po dosed Zucker fa/fa rat assessed as hepatic glucose production relative to control; assay type: functional, organism-based; outline: as §6
[36] = biological target: T3, NAD-dependent protein deacetylase sirtuin-1 (Homo sapiens); assay: Activation of SIRT1 in human U2OS cells assessed as decrease in p53 deacetylation level at 0.10 uM; assay type: cell-based; outline: as §2
Rattus norvegicus [37] = assay: Increase in adipose insulin sensitivity in po dosed Zucker fa/fa rat assessed as plasma free fatty acid level relative to control; assay type: functional; outline: as §6

EC50 [1]: > 300 µM | EC50 [2]: 2.9 µM | Activity [3]: 447% | Activity [4]: Active | EC50 [5]: > 300 µM | Kd [6]: 16.2 µM | Activity [7]: Active
SMILES: COc1cc(C(=O)Nc2ccccc2-c2cn3c(CN4CCNCC4)csc3n2)cc(OC)c1OC

Activity [11]: 1.5 | half-life [13]: 5 h | Activity [14]: 2 | Activity [15]: 5.9 | Activity [16]: 1.6 | bioavailability [17]: 25% | Activity [20]: 5.8 | Activity [22]: 1.3 | EC50 [1]: > 300 µM | Activity [24]: 5.6 | Activity [3]: 781% | Activity [26]: 1.9 | Activity [4]: Active | bioavailability [28]: 50% | half-life [29]: 8.4 h | AUC [31]: 7890 ng·h/mL | EC50 [5]: 37 µM | AUC [33]: 3710 ng·h/mL | Activity [36]: Active
SMILES: O=C(Nc1ccccc1-c1cn2c(CN3CCNCC3)csc2n1)c1cnc2ccccc2n1
Activity (Mus musculus [8]): Active | Activity (Mus musculus [9]): Active | Activity (Mus musculus [10]): Active | Activity (Mus musculus [12]): 15% | Activity (Mus musculus [18]): inactive | Activity (Rattus norvegicus [19]): 55% | Activity (Rattus norvegicus [21]): 20% | Activity (Mus musculus [23]): 462 mg/h/dL | Activity (Mus musculus [25]): inactive | Activity (Rattus norvegicus [27]): 35% | Activity (Rattus norvegicus [30]): 25 ng/min/dL | Activity (Rattus norvegicus [32]): Active | Activity (Rattus norvegicus [34]): 2490 mg/min/dL | Activity (Rattus norvegicus [35]): Active | Activity (Rattus norvegicus [37]): 40%
